Activity calls are given as the source filed them. No cut-off for these calls is given here. *1 amine or outer side, *2 acyl side, *3 side chain or, on linkers, in order; H or OH if unused. Where a SMILES comes first, the peptide text is derived from it. [ ]: non-standard residue; d: D form. Gly(oct-7-en-1-yl) = C=CCCCCCC[C@H](N)C(=O)O; Ala(5-hexenyl) = C=CCCCCC[C@H](N)C(=O)O; dNle(6-vinyl) = C=CCCCC[C@@H](N)C(=O)O; Gly(octyl) = CCCCCCCC[C@H](N)C(=O)O; X1 = CCCCCCC[C@H](N[*:1])C(=O)[*:2]
Experiments:
[1] = system: Plasma; assay: Induction of pre-beta HDL formation in human plasma after 2 hrs by ELISA; assay type: functional, cell-free
Method in brief: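 Increasing peptide concentrations were incubated with normal human plasma at 37 °C for 2 h. Pre-β HDL was quantified by a commercial human pre-β HDL ELISA.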

[2] = system: Mus musculus; assay: Effect on triglyceride level in C57/BL6 mouse at 20 mg/kg, sc after 1 hr; assay type: functional, organism-based; design: dose 20 mg/kg; settings: C57Bl/6
Method in brief: (§1)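 Male C57Bl/6 mice (≥12 weeks, chow-fed) given peptide subcutaneously in 50 mM mannitol/PBS vehicle. Serum was collected by cardiac puncture at 1 or 3 h, clotted 1 h at room temperature and spun at 10,000g. Serum triglyceride was measured by enzymatic colorimetric assay, with 3–5 animals per dose and time point.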

[3] = system: Mus musculus; assay: Effect on triglyceride level in C57/BL6 mouse at 20 mg/kg, sc after 3 hrs; assay type: functional, organism-based; design: dose 20 mg/kg; settings: C57Bl/6; method in brief: as §1
[4] = system: Mus musculus; assay: Effect on triglyceride level in C57/BL6 mouse at 60 mg/kg, sc after 1 hr; assay type: functional, organism-based; design: dose 60 mg/kg; settings: C57Bl/6; method in brief: as §1
[5] = target: Lipoprotein lipase (Bos taurus) (UniProt P11151); assay: Inhibition of Lipoprotein lipase in vitro
[6] = target: Phospholipid-transporting ATPase ABCA1 (Mus musculus, UniProt P41233); assay: Induction of ABCA1-mediated [3H]cholesterol efflux in mouse RAW 264.7 macrophages after 24 hrs
[7] = Plasma concentration in C57/BL6 mouse at 60 mg/kg, sc after 3 hrs; assay type: ADME, organism-based, C57Bl/6; design: dose 60 mg/kg, route subcutaneous
Method in brief: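 Male C57Bl/6 mice were dosed subcutaneously with peptide in 50 mM mannitol/PBS. Serum was taken by cardiac puncture, and peptide was measured by LC–MS/MS after acetonitrile protein precipitation.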

Phospholipid-transporting ATPase ABCA1, sequence (P41233 whole entry): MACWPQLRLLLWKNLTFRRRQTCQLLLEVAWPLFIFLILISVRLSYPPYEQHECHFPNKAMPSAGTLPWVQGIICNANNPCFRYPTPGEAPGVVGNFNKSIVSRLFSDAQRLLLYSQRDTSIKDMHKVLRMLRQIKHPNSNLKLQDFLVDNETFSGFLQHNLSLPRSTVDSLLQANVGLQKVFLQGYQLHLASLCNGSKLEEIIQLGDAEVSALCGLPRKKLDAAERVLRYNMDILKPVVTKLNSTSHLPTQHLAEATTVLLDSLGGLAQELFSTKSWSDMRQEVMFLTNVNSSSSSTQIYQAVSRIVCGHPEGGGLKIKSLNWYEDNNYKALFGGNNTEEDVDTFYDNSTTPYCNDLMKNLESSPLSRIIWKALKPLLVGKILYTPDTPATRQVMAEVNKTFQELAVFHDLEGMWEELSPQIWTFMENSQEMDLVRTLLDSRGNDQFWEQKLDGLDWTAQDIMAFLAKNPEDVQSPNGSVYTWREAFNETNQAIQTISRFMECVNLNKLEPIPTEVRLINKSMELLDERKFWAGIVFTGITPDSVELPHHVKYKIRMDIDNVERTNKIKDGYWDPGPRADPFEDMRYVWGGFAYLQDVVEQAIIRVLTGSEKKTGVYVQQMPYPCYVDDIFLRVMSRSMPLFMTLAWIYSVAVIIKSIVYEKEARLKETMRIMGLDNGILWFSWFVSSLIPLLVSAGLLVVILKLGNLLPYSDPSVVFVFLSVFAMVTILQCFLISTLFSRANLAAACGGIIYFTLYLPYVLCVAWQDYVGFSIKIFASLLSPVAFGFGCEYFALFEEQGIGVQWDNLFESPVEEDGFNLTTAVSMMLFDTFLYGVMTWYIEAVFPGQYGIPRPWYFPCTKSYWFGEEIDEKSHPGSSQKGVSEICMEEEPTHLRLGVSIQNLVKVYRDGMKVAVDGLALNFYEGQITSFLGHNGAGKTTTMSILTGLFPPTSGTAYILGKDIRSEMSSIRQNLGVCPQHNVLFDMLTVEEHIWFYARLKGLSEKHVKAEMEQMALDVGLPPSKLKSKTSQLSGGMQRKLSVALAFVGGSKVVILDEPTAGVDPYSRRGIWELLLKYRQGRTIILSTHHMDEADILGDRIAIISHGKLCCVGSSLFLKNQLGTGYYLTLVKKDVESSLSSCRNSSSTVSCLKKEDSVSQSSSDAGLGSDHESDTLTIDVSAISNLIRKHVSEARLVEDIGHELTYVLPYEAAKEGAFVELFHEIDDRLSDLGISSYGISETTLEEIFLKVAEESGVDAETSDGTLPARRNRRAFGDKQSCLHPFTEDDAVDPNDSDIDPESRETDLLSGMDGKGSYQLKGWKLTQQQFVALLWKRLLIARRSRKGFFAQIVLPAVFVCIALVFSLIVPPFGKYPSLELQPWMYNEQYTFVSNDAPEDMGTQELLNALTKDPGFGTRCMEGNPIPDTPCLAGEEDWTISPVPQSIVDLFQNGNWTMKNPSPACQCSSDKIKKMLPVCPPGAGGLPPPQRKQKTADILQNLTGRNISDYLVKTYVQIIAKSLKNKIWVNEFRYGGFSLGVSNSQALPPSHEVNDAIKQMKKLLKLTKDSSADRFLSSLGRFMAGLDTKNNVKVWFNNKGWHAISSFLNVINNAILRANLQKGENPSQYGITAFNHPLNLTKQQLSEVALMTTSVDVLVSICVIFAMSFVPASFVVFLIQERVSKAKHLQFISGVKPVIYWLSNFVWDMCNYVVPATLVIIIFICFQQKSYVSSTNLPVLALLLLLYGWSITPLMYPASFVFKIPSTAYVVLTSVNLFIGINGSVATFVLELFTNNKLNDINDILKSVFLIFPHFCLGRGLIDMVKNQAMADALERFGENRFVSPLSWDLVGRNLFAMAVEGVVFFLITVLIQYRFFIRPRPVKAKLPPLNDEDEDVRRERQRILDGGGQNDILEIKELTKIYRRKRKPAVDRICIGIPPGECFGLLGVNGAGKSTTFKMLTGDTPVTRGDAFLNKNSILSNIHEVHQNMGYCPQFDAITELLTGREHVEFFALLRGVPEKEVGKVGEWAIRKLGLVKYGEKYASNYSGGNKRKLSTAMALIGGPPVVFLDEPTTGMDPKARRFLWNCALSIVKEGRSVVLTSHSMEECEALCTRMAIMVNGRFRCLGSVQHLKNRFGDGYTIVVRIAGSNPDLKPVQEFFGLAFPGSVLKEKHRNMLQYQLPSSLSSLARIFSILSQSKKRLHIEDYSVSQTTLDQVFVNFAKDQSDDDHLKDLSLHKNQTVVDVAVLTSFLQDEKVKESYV

Compound | Activity [1] | EC50 [6] [nM] | other results
CCCCCCCC[C@H](NC(=O)[C@H](CCC(=O)O)NC(=O)[C@H](CC(N)=O)NC(=O)[C@H](CC(C)C)NC(=O)[C@H](CCCCN)NC(=O)[C@H](CCC(=O)O)NC(=O)[C@H](CCCNC(=N)N)NC(=O)[C@H](Cc1ccccc1)NC(=O)[C@H](CCC(=O)O)NC(=O)[C@H](CC(=O)O)NC(=O)[C@H](CC(C)C)NC(=O)[C@@H](NC(=O)[C@@H]1CCCN1C(C)=O)C(C)C)C(=O)N[C@@H](CC(C)C)C(=O)N[C@@H](CCC(=O)O)C(=O)N[C@@H](C)C(=O)N[C@@H](CC(C)C)C(=O)N[C@@H](CCCCN)C(=O)N[C@@H](CCC(N)=O)C(=O)N[C@@H](CCCCN)C(=O)N[C@@H](CC(C)C)C(=O)N[C@@H](CCCCN)C(N)=O (Ac-PVLDEFREKLNE[Gly(octyl)]LEALKQKLK-NH2) | Dose-dependent effect | – | Activity [2]: inactive; Activity [3]: inactive; Activity [4]: inactive; IC50 [5]: 88 µM
CC(=O)N[C@H](CC(=O)O)C(=O)N[C@H](Cc1c[nH]c2ccccc12)C(=O)N[C@H](Cc1ccccc1)C(=O)N[C@H](CCCCN)C(=O)N[C@H](C)C(=O)N[C@H](Cc1ccccc1)C(=O)N[C@H](Cc1ccc(O)cc1)C(=O)N[C@H](CC(=O)O)C(=O)N[C@H](CCCCN)C(=O)N[C@@H](C(=O)N[C@H](C)C(=O)N[C@H](CCC(=O)O)C(=O)N[C@H](CCCCN)C(=O)N[C@H](Cc1ccccc1)C(=O)N[C@H](CCCCN)C(=O)N[C@H](CCC(=O)O)C(=O)N[C@H](C)C(=O)N[C@H](Cc1ccccc1)C(N)=O)C(C)C (Ac-[dD][dW][dF][dK][dA][dF][dY][dD][dK][dV][dA][dE][dK][dF][dK][dE][dA][dF]-NH2) | – | 2000 | IC50 [5]: 24 µM
C=CCCCCC[C@H](NC(=O)[C@H](CCC(=O)O)NC(=O)[C@H](CC(N)=O)NC(=O)[C@H](CC(C)C)NC(=O)[C@H](CCCCN)NC(=O)[C@H](CCC(=O)O)NC(=O)[C@H](CCCN=C(N)N)NC(=O)[C@@H](CCCCC=C)NC(=O)[C@H](CCC(=O)O)NC(=O)[C@H](CC(=O)O)NC(=O)[C@H](CC(C)C)NC(=O)[C@@H](NC(=O)[C@@H]1CCCN1C(C)=O)C(C)C)C(=O)N[C@@H](CC(C)C)C(=O)N[C@@H](CCC(=O)O)C(=O)N[C@@H](C)C(=O)N[C@@H](CC(C)C)C(=O)N[C@@H](CCCCN)C(=O)N[C@@H](CCC(N)=O)C(=O)N[C@@H](CCCCN)C(=O)N[C@@H](CC(C)C)C(=O)N[C@@H](CCCCN)C(N)=O (Ac-PVLDE[dNle(6-vinyl)]REKLNE[Ala(5-hexenyl)]LEALKQKLK-NH2) | – | 800 | concentration at 3 h [7]: 116 µM
C=CCCCCCC[C@H](NC(=O)[C@H](CCC(=O)O)NC(=O)[C@H](CC(N)=O)NC(=O)[C@H](CC(C)C)NC(=O)[C@H](CCCCN)NC(=O)[C@H](CCC(=O)O)NC(=O)[C@H](CCCNC(=N)N)NC(=O)[C@H](Cc1ccccc1)NC(=O)[C@H](CCC(=O)O)NC(=O)[C@H](CC(=O)O)NC(=O)[C@H](CC(C)C)NC(=O)[C@@H](NC(=O)[C@@H]1CCCN1C(C)=O)C(C)C)C(=O)N[C@@H](CC(C)C)C(=O)N[C@@H](CCC(=O)O)C(=O)N[C@@H](C)C(=O)N[C@@H](CC(C)C)C(=O)N[C@@H](CCCCN)C(=O)N[C@@H](CCC(N)=O)C(=O)N[C@@H](CCCCN)C(=O)N[C@@H](CC(C)C)C(=O)N[C@@H](CCCCN)C(N)=O (Ac-PVLDEFREKLNE[Gly(oct-7-en-1-yl)]LEALKQKLK-NH2) | Dose-dependent effect | – | –
C=CCCCCC[C@H](NC(=O)[C@H](CCC(=O)O)NC(=O)[C@H](CC(N)=O)NC(=O)[C@H](CC(C)C)NC(=O)[C@H](CCCCN)NC(=O)[C@H](CCC(=O)O)NC(=O)[C@H](CCCNC(=N)N)NC(=O)[C@H](Cc1ccccc1)NC(=O)[C@H](CCC(=O)O)NC(=O)[C@H](CC(=O)O)NC(=O)[C@H](CC(C)C)NC(=O)[C@H](CCCCCC=C)NC(=O)[C@@H]1CCCN1C(C)=O)C(=O)N[C@@H](CC(C)C)C(=O)N[C@@H](CCC(=O)O)C(=O)N[C@@H](C)C(=O)N[C@@H](CC(C)C)C(=O)N[C@@H](CCCCN)C(=O)N[C@@H](CCC(N)=O)C(=O)N[C@@H](CCCCN)C(=O)N[C@@H](CC(C)C)C(=O)N[C@@H](CCCCN)C(N)=O (Ac-P[Ala(5-hexenyl)]LDEFREKLNE[Ala(5-hexenyl)]LEALKQKLK-NH2) | inactive | – | –
Ac-PVLDEFREKLNEELEALKQKLK-NH2 | – | > 100000 | concentration at 3 h [7]: 0.33 µM
C=CCCCCC[C@H](NC(=O)[C@H](C)NC(=O)[C@H](CCC(=O)O)NC(=O)[C@H](CC(C)C)NC(=O)[C@H](CCC(=O)O)NC(=O)[C@H](CCC(=O)O)NC(=O)[C@H](CC(N)=O)NC(=O)[C@H](CC(C)C)NC(=O)[C@H](CCCCN)NC(=O)[C@H](CCC(=O)O)NC(=O)[C@H](CCCNC(=N)N)NC(=O)[C@H](Cc1ccccc1)NC(=O)[C@H](CCC(=O)O)NC(=O)[C@H](CC(=O)O)NC(=O)[C@H](CC(C)C)NC(=O)[C@@H](NC(=O)[C@@H]1CCCN1C(C)=O)C(C)C)C(=O)N[C@@H](CCCCN)C(=O)N[C@@H](CCC(N)=O)C(=O)N[C@@H](CCCCN)C(=O)N[C@@H](CC(C)C)C(=O)N[C@@H](CCCCN)C(N)=O | – | > 100000 | –
C=CCCCCC[C@H](NC(=O)[C@H](CCC(=O)O)NC(=O)[C@H](CC(=O)O)NC(=O)[C@H](CC(C)C)NC(=O)[C@@H](NC(=O)[C@@H]1CCCN1C(C)=O)C(C)C)C(=O)N[C@@H](CCCNC(=N)N)C(=O)N[C@@H](CCC(=O)O)C(=O)N[C@@H](CCCCN)C(=O)N[C@@H](CC(C)C)C(=O)N[C@@H](CC(N)=O)C(=O)N[C@@H](CCC(=O)O)C(=O)N[C@@H](CCC(=O)O)C(=O)N[C@@H](CC(C)C)C(=O)N[C@@H](CCC(=O)O)C(=O)N[C@@H](C)C(=O)N[C@@H](CC(C)C)C(=O)N[C@@H](CCCCN)C(=O)N[C@@H](CCC(N)=O)C(=O)N[C@@H](CCCCN)C(=O)N[C@@H](CC(C)C)C(=O)N[C@@H](CCCCN)C(N)=O | – | > 100000 | –
CCCCCCC[C@H](NC(=O)[C@H](CCC(=O)O)NC(=O)[C@H](CC(N)=O)NC(=O)[C@H](CC(C)C)NC(=O)[C@H](CCCCN)NC(=O)[C@H](CCC(=O)O)NC(=O)[C@H](CCCNC(=N)N)NC(=O)[C@H](Cc1ccccc1)NC(=O)[C@H](CCC(=O)O)NC(=O)[C@H](CC(=O)O)NC(=O)[C@H](CC(C)C)NC(=O)[C@@H](NC(=O)[C@@H]1CCCN1C(C)=O)C(C)C)C(=O)N[C@@H](CC(C)C)C(=O)N[C@@H](CCC(=O)O)C(=O)N[C@@H](C)C(=O)N[C@@H](CC(C)C)C(=O)N[C@@H](CCCCN)C(=O)N[C@@H](CCC(N)=O)C(=O)N[C@@H](CCCCN)C(=O)N[C@@H](CC(C)C)C(=O)N[C@@H](CCCCN)C(N)=O (Ac-PVLDEFREKLNE[X1]LEALKQKLK-NH2) | Dose-dependent effect | – | –
C=CCCCCC[C@H](NC(=O)[C@H](CCCCN)NC(=O)[C@H](CCC(=O)O)NC(=O)[C@H](CCCNC(=N)N)NC(=O)[C@H](Cc1ccccc1)NC(=O)[C@H](CCC(=O)O)NC(=O)[C@H](CC(=O)O)NC(=O)[C@H](CC(C)C)NC(=O)[C@@H](NC(=O)[C@@H]1CCCN1C(C)=O)C(C)C)C(=O)N[C@@H](CC(N)=O)C(=O)N[C@@H](CCC(=O)O)C(=O)N[C@@H](CCC(=O)O)C(=O)N[C@@H](CC(C)C)C(=O)N[C@@H](CCC(=O)O)C(=O)N[C@@H](C)C(=O)N[C@@H](CC(C)C)C(=O)N[C@@H](CCCCN)C(=O)N[C@@H](CCC(N)=O)C(=O)N[C@@H](CCCCN)C(=O)N[C@@H](CC(C)C)C(=O)N[C@@H](CCCCN)C(N)=O | – | > 100000 | –
C=CCCCCC[C@H](NC(=O)[C@H](CCC(N)=O)NC(=O)[C@H](CCCCN)NC(=O)[C@H](CC(C)C)NC(=O)[C@H](C)NC(=O)[C@H](CCC(=O)O)NC(=O)[C@H](CC(C)C)NC(=O)[C@H](CCCCCC=C)NC(=O)[C@H](CCC(=O)O)NC(=O)[C@H](CC(N)=O)NC(=O)[C@H](CC(C)C)NC(=O)[C@H](CCCCN)NC(=O)[C@H](CCC(=O)O)NC(=O)[C@H](CCCN=C(N)N)NC(=O)[C@H](Cc1ccccc1)NC(=O)[C@H](CCC(=O)O)NC(=O)[C@H](CC(=O)O)NC(=O)[C@H](CC(C)C)NC(=O)[C@@H](NC(=O)[C@@H]1CCCN1C(C)=O)C(C)C)C(=O)N[C@@H](CC(C)C)C(=O)N[C@@H](CCCCN)C(N)=O (Ac-PVLDEFREKLNE[Ala(5-hexenyl)]LEALKQ[Ala(5-hexenyl)]LK-NH2) | – | 900 | –
CCCCCCCC[C@H](NC(=O)[C@H](CCC(=O)O)NC(=O)[C@H](CC(N)=O)NC(=O)[C@H](CC(C)C)NC(=O)[C@H](CCCCN)NC(=O)[C@H](CCC(=O)O)NC(=O)[C@H](CCCN=C(N)N)NC(=O)[C@H](Cc1ccccc1)NC(=O)[C@H](CCC(=O)O)NC(=O)[C@H](CC(=O)O)NC(=O)[C@H](CC(C)C)NC(=O)[C@@H](NC(=O)[C@@H]1CCCN1C(C)=O)C(C)C)C(=O)N[C@@H](CC(C)C)C(=O)N[C@@H](CCC(=O)O)C(=O)N[C@@H](C)C(=O)N[C@@H](CC(C)C)C(=O)N[C@@H](CCCCN)C(=O)N[C@@H](CCC(N)=O)C(=O)N[C@@H](CCCCN)C(=O)N[C@@H](CC(C)C)C(=O)N[C@@H](CCCCN)C(N)=O (Ac-PVLDEFREKLNE[Gly(octyl)]LEALKQKLK-NH2) | – | 700 | concentration at 3 h [7]: 188 µM
C=CCCCCCC[C@H](NC(=O)[C@H](CCC(=O)O)NC(=O)[C@H](CC(N)=O)NC(=O)[C@H](CC(C)C)NC(=O)[C@H](CCCCN)NC(=O)[C@H](CCC(=O)O)NC(=O)[C@H](CCCN=C(N)N)NC(=O)[C@H](Cc1ccccc1)NC(=O)[C@H](CCC(=O)O)NC(=O)[C@H](CC(=O)O)NC(=O)[C@H](CC(C)C)NC(=O)[C@@H](NC(=O)[C@@H]1CCCN1C(C)=O)C(C)C)C(=O)N[C@@H](CC(C)C)C(=O)N[C@@H](CCC(=O)O)C(=O)N[C@@H](C)C(=O)N[C@@H](CC(C)C)C(=O)N[C@@H](CCCCN)C(=O)N[C@@H](CCC(N)=O)C(=O)N[C@@H](CCCCN)C(=O)N[C@@H](CC(C)C)C(=O)N[C@@H](CCCCN)C(N)=O (Ac-PVLDEFREKLNE[Gly(oct-7-en-1-yl)]LEALKQKLK-NH2) | – | 700 | –

From ChEMBL document CHEMBL1629456, “ApoA-I mimetic peptides promote pre-β HDL formation in vivo causing remodeling of HDL and triglyceride accumulation at higher dose” (Bioorg Med Chem, 2010)
